Reference: ChEMBL document CHEMBL1177640 (Bioorg Med Chem, 2010)
pIC50: −log10 of the molar value. Values belong to the compound of their own block, whether it stands above or below them. The source made the active and inactive calls. The rule behind the calls is not given here.

What was measured:
[1] = tested on: BJ; assay: Cytotoxicity against human BJ cells at 5 to 20 uM after 72 hrs by Alamar blue assay; format: cell-based
Outline: (§1)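 Cells seeded 24 h ahead in 384-well plates at 1.0×10^3 (BJ) or 1.6×10^3 (Rh30) per well. Compound diluted from DMSO stock into medium and added in triplicate, then incubated 68 h at 37 °C. Alamar Blue added for a further 4 h, with fluorescence read at ex 510/em 590 nm. Viability normalized to DMSO (100%) and no-cell (0%) wells.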

[2] = target: Transcription factor Jun (Homo sapiens) (UniProt P05412); assay: Inhibition of transcriptional activity of AP1 transfected in mouse C3H10T1/2 cells at 20 uM after 24 hrs by luciferase reporter gene assay; format: cell-based; details: C3H 10T1/2
Outline: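 AP-1 reporter tested in C3H10T1/2 cells under the same conditions as the Gli1/Gli-Luc assay: 24 h compound exposure and dual-luciferase read-out normalized to DMSO.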

[3] = tested on: SJRH30; assay: Cytotoxicity against human Rh30 cells at 5 to 20 uM after 72 hrs by Alamar blue assay; format: functional, cell-based; outline: as §1
[4] = Inhibition of HDAC up to 40 uM
[5] = target: T1, Zinc finger protein GLI1 (Homo sapiens) (UniProt P08151); assay: Inhibition of human Gli1-mediated transcriptional activity in human Rh30 cells at 10 to 20 uM after 24 hrs by luciferase reporter gene assay; format: cell-based
T1 sequence (whole entry): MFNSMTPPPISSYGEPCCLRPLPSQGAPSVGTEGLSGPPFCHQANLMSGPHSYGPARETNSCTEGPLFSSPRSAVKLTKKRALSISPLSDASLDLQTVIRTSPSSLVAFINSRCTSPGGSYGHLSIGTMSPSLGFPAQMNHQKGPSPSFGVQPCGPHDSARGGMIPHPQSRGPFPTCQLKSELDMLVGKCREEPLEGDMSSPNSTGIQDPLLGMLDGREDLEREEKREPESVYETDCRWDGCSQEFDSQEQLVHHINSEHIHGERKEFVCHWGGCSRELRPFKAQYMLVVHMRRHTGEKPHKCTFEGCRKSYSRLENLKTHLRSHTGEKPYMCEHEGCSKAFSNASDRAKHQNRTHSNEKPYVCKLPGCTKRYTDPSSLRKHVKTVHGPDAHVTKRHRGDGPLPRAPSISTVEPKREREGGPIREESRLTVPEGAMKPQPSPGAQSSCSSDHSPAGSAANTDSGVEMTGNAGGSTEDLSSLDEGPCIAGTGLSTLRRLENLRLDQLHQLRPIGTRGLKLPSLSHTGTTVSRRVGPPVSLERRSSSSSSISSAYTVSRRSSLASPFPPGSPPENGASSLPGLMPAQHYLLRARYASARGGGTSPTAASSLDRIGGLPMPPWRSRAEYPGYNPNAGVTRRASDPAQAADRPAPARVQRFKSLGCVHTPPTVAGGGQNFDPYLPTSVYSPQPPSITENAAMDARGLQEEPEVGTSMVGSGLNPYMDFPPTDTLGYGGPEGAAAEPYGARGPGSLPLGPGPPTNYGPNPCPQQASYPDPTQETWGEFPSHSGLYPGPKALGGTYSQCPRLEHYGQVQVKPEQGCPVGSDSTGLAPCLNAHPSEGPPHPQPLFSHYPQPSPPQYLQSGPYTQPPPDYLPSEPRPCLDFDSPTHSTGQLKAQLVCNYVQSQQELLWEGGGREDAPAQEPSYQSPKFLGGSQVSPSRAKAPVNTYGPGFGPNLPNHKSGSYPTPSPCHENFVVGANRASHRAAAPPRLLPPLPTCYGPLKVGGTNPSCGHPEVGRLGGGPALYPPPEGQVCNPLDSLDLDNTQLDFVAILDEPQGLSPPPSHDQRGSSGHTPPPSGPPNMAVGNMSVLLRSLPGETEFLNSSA
Outline: (§2)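 Rh30 cells without Gli1 transfection, transfected overnight with GliLuc-BS (500 ng/mL) and pRL-CMV (2.5 ng/mL), then replated in 96-well plates. Compound given in RPMI-1640/10% FBS for 24 h at 37 °C. Firefly luminescence divided by Renilla and normalized to DMSO-treated cells (0% inhibition), triplicates.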

[6] = tested on: C3H 10T1/2; assay: Inhibition of Hh signal-induced alkaline phosphatase activity in mouse C3H10T1/2 cells at 10 uM after 4 days; format: functional, cell-based
[7] = Half life in CD-1 mouse liver microsomes; format: ADME, Microsome
Outline: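 CD-1 female mouse liver microsomes at 0.6329 mg/mL protein in 0.1 M potassium phosphate pH 7.4 with EDTA. Compound at 1 µM, reaction started with NADPH regenerating system at 37 °C and sampled at 0, 0.5, 1 and 2 h in triplicate. Quenched with cold acetonitrile containing ketoconazole internal standard and analysed by UPLC-MS SIR. ke taken from log-linear regression, t1/2 = ln2/ke.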

[8] = Permeability in buffer of pH 7.4 by PAMPA; format: ADME; details: for Papp: read-out: permeability
Outline: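 Double-Sink PAMPA: DMSO stock diluted 200-fold into system solution buffer pH 7.4 in the donor plate, with acceptor sink buffer pH 7.4. Incubated 0.5 h at room temperature with stirring. Donor and acceptor concentrations measured by UV (230–500 nm), triplicates.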

[9] = tested on: SJRH30; assay: Inhibition of cyclinD1 expression in human Rh30 cells at 10 to 40 uM after 24 hrs by RT-PCR analysis; format: functional, cell-based
Outline: (§3)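 Rh30 cells in 6-well plates treated with compound or DMSO for 24 h. Total RNA (250 ng) reverse-transcribed after DNase removal, then SYBR Green real-time PCR with primers at 200 nM. Target mRNA normalized to GAPDH and to the DMSO control by the 2^-ΔΔCt method. Duplicate data.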

[10] = tested on: SJRH30; assay: Inhibition of Ptch1 expression in human Rh30 cells at 10 to 40 uM after 24 hrs by RT-PCR analysis; format: functional, cell-based; outline: as §3
[11] = tested on: SJRH30; assay: Inhibition of Bcl2 expression in human Rh30 cells at 10 to 40 uM after 24 hrs by RT-PCR analysis; format: functional, cell-based; outline: as §3
[12] = target: T1, Zinc finger protein GLI1 (Homo sapiens); assay: Inhibition of human Gli1 expressed in mouse C3H10T1/2 cells assessed as inhibition of transcriptional activity at 10 to 20 uM after 24 hrs by luciferase reporter gene assay; format: cell-based; details: C3H 10T1/2
Outline: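 C3H10T1/2 cells transiently transfected overnight with GliLuc-BS, pRL-TK Renilla control and human Gli1 (or mouse Gli2 for Gli2 lines), 250 ng/mL each for the Gli plasmids. Cells replated in 96-well plates, then exposed to compound in BME/10% FBS for 24 h at 37 °C. Firefly/Renilla dual-luciferase ratio normalized to DMSO, triplicates. Dose–response IC50 from curve fitting.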

[13] = target: T1, Zinc finger protein GLI1 (Homo sapiens); assay: Inhibition of human Gli1-mediated transcriptional activity in human Rh30 cells up to 40 uM after 24 hrs by luciferase reporter gene assay; format: cell-based; outline: as §2
[14] = tested on: C3H 10T1/2; assay: Inhibition of Hh signal-induced alkaline phosphatase activity in mouse C3H10T1/2 cells after 4 days; format: functional, cell-based; details: C3H 10T1/2, 96 h
[15] = tested on: Caco-2; assay: Apparent permeability from apical to basolateral side of human Caco-2 cells at pH 7.4; format: ADME, cell-based; details: caco-2, pH 7.4
Outline: (§4)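 Caco-2 cells grown 7 days on Transwell inserts in MEM with 10% FBS. Monolayers washed with HBSS/HEPES (10 mM, pH 7.4), then compound at 50 µM added to the apical or basolateral side and incubated 2 h at 37 °C. Receiver fractions quantified by UPLC/MS, triplicates. Papp = dQ/dt […].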

[16] = tested on: Caco-2; assay: Efflux ratio of permeability from basolateral to apical side over apical to basolateral side in human Caco-2 cells at pH 7.4; details: caco-2, pH 7.4
[17] = tested on: Caco-2; assay: Apparent permeability from basolateral to apical side of human Caco-2 cells at pH 7.4; format: ADME, cell-based; details: caco-2, pH 7.4; outline: as §4

Transcription factor Jun (Homo sapiens), sequence (P05412 whole entry): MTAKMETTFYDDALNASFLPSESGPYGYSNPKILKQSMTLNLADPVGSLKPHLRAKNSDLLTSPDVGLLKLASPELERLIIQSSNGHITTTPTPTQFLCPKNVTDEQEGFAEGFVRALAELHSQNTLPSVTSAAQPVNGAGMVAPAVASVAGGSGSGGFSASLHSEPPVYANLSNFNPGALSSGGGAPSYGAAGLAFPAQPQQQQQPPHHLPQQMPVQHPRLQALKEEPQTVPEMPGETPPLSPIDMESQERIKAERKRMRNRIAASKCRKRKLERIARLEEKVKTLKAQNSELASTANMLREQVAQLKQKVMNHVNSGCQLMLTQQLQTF

SMILES: CC(C(=O)Nc1ccc2[nH]ccc2c1)c1cccc(C(=O)c2ccccc2)c1 (configuration not stated)
Activity [1]: Non-toxic
Activity [3]: Toxic

SMILES: CNC(=C[N+](=O)[O-])NCCSCc1ccc(CN(C)C)o1 [RANITIDINE]
permeability [8]: 2%

SMILES: CC(C(=O)NCCc1ccc(O)cc1)c1cccc(C(=O)c2ccccc2)c1 (configuration not stated)
Activity [1]: Non-toxic
Activity [3]: Toxic
inhibition [4]: inactive
Papp [15]: 130 nm/s
permeability [8]: 92%
Papp [8]: 60.2 ×10⁻⁶ cm/s
Ratio [16]: 0.45
Papp [17]: 58 nm/s

SMILES: CC(CNC(=O)c1ccc2cc[nH]c2c1)c1cccc(C(=O)c2ccccc2)c1 (configuration not stated)
Activity [1]: Non-toxic
Activity [3]: Toxic
inhibition [12]: Active

SMILES: CC(CNC(=O)c1c[nH]c2ccccc12)c1cccc(C(=O)c2ccccc2)c1 (configuration not stated)
Activity [1]: Non-toxic
Activity [3]: Toxic
inhibition [12]: Active

SMILES: CC(CNC(=O)c1ccc2[nH]ccc2c1)c1cccc(C(=O)c2ccccc2)c1 (configuration not stated)
Activity [1]: Non-toxic
inhibition [2]: inactive
Activity [3]: Toxic
inhibition [12]: Active
Papp [15]: 58 nm/s
t1/2 [7]: 0.6 h
permeability [8]: 47%
Papp [8]: 52.1 ×10⁻⁶ cm/s
Ratio [16]: 0.46
Papp [17]: 27 nm/s

SMILES: CCCN(C(=O)C(C)c1cccc(C(=O)c2ccccc2)c1)c1ccc2[nH]ccc2c1 (configuration not stated)
Activity [1]: Non-toxic
inhibition [2]: inactive
Activity [3]: Toxic
inhibition [4]: inactive
inhibition [5]: Active
inhibition [6]: inactive
t1/2 [7]: 0.8 h

SMILES: CCCN(C(=O)C(C)c1cccc(C(=O)c2ccccc2)c1)c1cccc2[nH]ccc12 (configuration not stated)
Activity [1]: Non-toxic
Activity [3]: Toxic

Further lines, with some results ahead:

inhibition [2]: inactive
inhibition [4]: inactive
inhibition [5]: Active
t1/2 [7]: 1.8 h
permeability [8]: 80%
Papp [8]: 71.4 ×10⁻⁶ cm/s
SMILES: CCCN(C(=O)C(C)c1cccc(C(=O)c2ccccc2)c1)c1ccc2cc[nH]c2c1 (configuration not stated)
Activity [1]: Non-toxic
Activity [3]: Toxic
inhibition [6]: inactive
inhibition [9]: Active
inhibition [10]: Active
inhibition [11]: Active

inhibition [12]: inactive
SMILES: CC(CNC(=O)Cc1ccc2[nH]ccc2c1)c1cccc(C(=O)c2ccccc2)c1 (configuration not stated)

inhibition [13]: inactive
pIC50 [14]: 7.00
SMILES: COc1cc(OC)cc(C(=O)Nc2ccc(Cl)c(-c3nc4cc(N(C)C)ccc4[nH]3)c2)c1

permeability [8]: 33%
SMILES: NC(=O)N1c2ccccc2C=Cc2ccccc21 [CARBAMAZEPINE]

inhibition [12]: Active
SMILES: CC(CNC(=O)c1cccc2cc[nH]c12)c1cccc(C(=O)c2ccccc2)c1 (configuration not stated)

inhibition [13]: inactive
inhibition [4]: inactive
SMILES: CCCN(CCc1ccc(O)cc1)C(=O)C(C)c1cccc(C(=O)c2ccccc2)c1 (configuration not stated)
Activity [1]: Non-toxic
Activity [3]: Toxic

inhibition [12]: Active
SMILES: CC(CNC(=O)c1cc2ccccc2[nH]1)c1cccc(C(=O)c2ccccc2)c1 (configuration not stated)
Activity [1]: Non-toxic
Activity [3]: Toxic

inhibition [12]: Active
SMILES: CC(CNC(=O)c1cccc2[nH]ccc12)c1cccc(C(=O)c2ccccc2)c1 (configuration not stated)

inhibition [2]: inactive
inhibition [5]: Active
Papp [15]: 122 nm/s
t1/2 [7]: 2.8 h
permeability [8]: 75%
Papp [8]: 77.8 ×10⁻⁶ cm/s
Ratio [16]: 0.31
Papp [17]: 39 nm/s
SMILES: CC(C(=O)Nc1ccc2cc[nH]c2c1)c1cccc(C(=O)c2ccccc2)c1 (configuration not stated)
Activity [1]: Non-toxic
Activity [3]: Toxic
inhibition [6]: inactive
